Experimental data of several laboratories.
Protocols differ between the studies behind these lines. Values after ≈ are worked out from the molar mass of the structure shown.

| Structure (SMILES) | organism | assay | system | setting | measurement | result |
| --- | --- | --- | --- | --- | --- | --- |
| COC(=O)c1cc(-c2cccc(NC(=S)Nc3ccc(Cl)cc3)c2)on1 | Mycobacteroides chelonae | microbial growth, broth dilution | ATCC35752 | 48 h | MIC | > 64 µg/mL |
| N#Cc1ccc(/C=C/c2nc3ccccc3c(=O)n2-c2cccc([N+](=O)[O-])c2)cc1 | Enterococcus faecium | microbial growth, broth dilution | NCTC7171 |  | MIC | > 128 µg/mL |
| COC(=O)c1cc(-c2cccc(NC(=O)Nc3ccc(C)c(Cl)c3)c2)on1 | Mycobacteroides chelonae | microbial growth, broth dilution | ATCC35752 | 48 h | MIC | > 64 µg/mL |
| O=c1cccc(C2CCCCC2)n1O | Candida albicans | microbial growth | ATCC90028 |  | MIC80 | 1.9 µM (≈ 0.367 µg/mL) |
| Nc1cccc(-n2c(/C=C/c3ccc(F)cc3)nc3ccccc3c2=O)c1 | Enterococcus faecium | microbial growth, broth dilution | NCTC7171 |  | MIC | 128 µg/mL (≈ 358 µM) |
| O=c1c2ccccc2[se]n1-c1ccccc1 | Trypanosoma brucei | parasite growth |  | blood stage | EC50 | 2.97 µM |
| COC(=O)c1cc(-c2cccc(NC(=O)Nc3ccc(F)c(F)c3)c2)on1 | Mycobacteroides chelonae | microbial growth, broth dilution | ATCC35752 | 48 h | MIC | > 64 µg/mL |
| O=c1c2ccccc2nc(/C=C/c2ccccc2)n1-c1cccc(O)c1 | Enterococcus faecium | microbial growth, broth dilution | NCTC7171 |  | MIC | 32 µg/mL (≈ 94 µM) |
| Cl.O[C@]12C=C(c3nccc4c3[nH]c3ccccc34)[C@@H]3CCN(CCCC/C=C\CC1)C[C@@]31C[C@@H]3/C=C\CCCCN3[C@H]12 | Mycobacterium intracellulare | microbial growth, resazurin | ATCC23068 |  | IC50 | 0.12 µg/mL |
| O=C(N/N=C/c1ccc(O)c(O)c1)c1cc2ccccc2cc1O | Murine coronavirus | viral replication |  |  | IC50 | 6 µM |
| Cc1nc(N)sc1-c1ccnc(Nc2ccc(N3CCOCC3)cc2)n1 | Plasmodium berghei | parasite growth, luciferase | human | liver stage | IC50 | 0.46 µM |
| O=c1c2ccccc2nc(/C=C/c2ccc(F)cc2)n1-c1cccc([N+](=O)[O-])c1 | Enterococcus faecium | microbial growth, broth dilution | NCTC7171 |  | MIC | > 128 µg/mL |
| CCOC(=O)c1cc(-c2cccc(NC(=O)Nc3ccc(Cl)c(Cl)c3)c2)on1 | Mycobacteroides chelonae | microbial growth, broth dilution | ATCC35752 | 48 h | MIC | > 64 µg/mL |
| O=c1c2ccccc2nc(/C=C/c2ccc(F)cc2)n1-c1cccc(O)c1 | Enterococcus faecium | microbial growth, broth dilution | NCTC7171 |  | MIC | 128 µg/mL (≈ 357 µM) |
| COC(=O)c1cc(-c2cccc(NC(=S)Nc3cccc(Br)c3)c2)on1 | Mycobacteroides chelonae | microbial growth, broth dilution | ATCC35752 | 48 h | MIC | > 64 µg/mL |
| Nc1ccc(/C=C/c2nc3ccccc3c(=O)n2-c2cccc(O)c2)cc1 | Enterococcus faecium | microbial growth, broth dilution | NCTC7171 |  | MIC | > 128 µg/mL |
| COc1ccc(Cc2cc(C)cc(=O)n2O)cc1 | Candida albicans | microbial growth | ATCC90028 |  | MIC80 | 2.3 µM (≈ 0.564 µg/mL) |
| COC(=O)c1cc(-c2cccc(NC(=O)Nc3ccccc3OC)c2)on1 | Mycobacteroides chelonae | microbial growth, broth dilution | ATCC35752 | 48 h | MIC | > 64 µg/mL |
| Cc1cc(Cc2ccccc2)n(O)c(=O)c1 | Candida albicans | microbial growth | ATCC90028 |  | MIC80 | 1.2 µM (≈ 0.258 µg/mL) |
| CN(C)C(=O)/C(C#N)=C/c1ccc(-c2nc3cnc4[nH]ccc4c3n2C2CCCCC2)o1 | Murine coronavirus | viral replication |  | 1 µM, 10 h | inhibition | 36% |
